# Shown are actives, neighbours in structure and some others; about 2.9% of the full set was active somewhere.
# Apaf1 inhib: blocks human Apaf-1 apoptosome activity | inhibition, % at 20 µM | 0.71% of 330,000 active | O14727 | reconstituted apoptosome caspase-3 activity, DEVD-Rh110 fluorescence; active means inhibition of at least 40% at 20 µM;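 further: plate controls were DMSO wells for no effect and DEVD-CHO caspase inhibitor wells for full effect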
#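 System: reconstituted apoptosome with Apaf-1, cytochrome c, caspase-9, procaspase-3, dATP; Signal: Rh110 fluorescence intensity; Schedule: 30 min compound preincubation, 50 min activation, room temperature; Reagent: cytochrome c trigger plus (Z-DEVD)2-Rh110 caspase-3 substrate.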
# MEKK2 mut-MEK5: signal of MEK5 binding to mutant human MEKK2 PB1 domain; bead flow cytometry, Alexa488-MEK5 binding to MEKK2 mutant; percent response, % at 10 µM; 0.35% of 290,000 active; AID 1530; in the data active means percent response above about 24%, passing the limit was not always enough
# MEKK2 WT-MEK5: raises or lowers MEK5 binding to wildtype human MEKK2 PB1 domain; Q9Y2U5; bead flow cytometry, Alexa488-MEK5 binding to MEKK2 WT; actives lie on both sides; binding response (% of control), % at 10 µM; 1.1% of 290,000 active; AID 1531; in the data active means binding response below about 67% or above about 130%
# UBC13 inh: inhibitors of human UBC13 polyubiquitin chain formation; P61088; TR-FRET; inhibition, % at 20 µM; 0.47% of 330,000 active; AID 485273; in the data active means inhibition above about 45%, passing the limit was not always enough
# MEKK3 PB1 HTS: modulators (inhibitors or enhancers) of MEK5 binding to human MEKK3 PB1 domain. bead-based flow cytometry, Alexa488-MEK5 binding to MEKK3; actives lie on both sides; 0 = blocked by unlabeled MEK5, 100 = vehicle. 1.4% of 290,000 active. Q99759. AID 1529. binding response (% of control), % at 10 µM;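 active means binding response more than 3 SD above or below the average of its plate-row segment, actives on both sides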;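 further: Alexa488 bead fluorescence after subtracting the streptavidin-only scavenger bead signal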
# Apaf-1 inh conf2: Apaf-1 inhibition, single-dose confirmed; 25% of 1,800 active; AID 504614; inhibition, % at 20 µM; shares compounds with Apaf1 inhib; reconstituted apoptosome, caspase-3 DEVD-Rh110 fluorescence;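 active means mean inhibition of at least 40% at 20 µM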;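 further: plate controls were DMSO wells for no effect and DEVD-CHO caspase inhibitor control wells for full effect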
# Rh110 interf inh: counter-screen for Apaf-1 inhibitors: fluorescence interference | Rh110 fluorescence interference, quenched caspase reaction | shares compounds with Apaf1 inhib | 1,800 tested, under 10 active | AID 504615 | activation (fluorescence interference), % at 20 µM;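 active means signal rise of 40% or more at 20 µM, treated as a fluorescence artifact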
# Fluor interf inh: Apaf-1 inhibitor counter-screen fluorescence artifact | shares compounds with Apaf1 inhib | 460 tested, under 10 active | fluorescence interference counterscreen, Apaf-1 assay format | IC50, µM; call rule not given here
# Active calls of the source: *; . = no result shown; ! = not confirmed by another sample.
SMILES,Apaf1 inhib,MEKK2 mut-MEK5,MEKK2 WT-MEK5,UBC13 inh,MEKK3 PB1 HTS,Apaf-1 inh conf2,Rh110 interf inh,others
CC(NC(=O)CCC(=O)c1ccccc1)c1ccc(F)cc1 (centres undefined),1,.,.,4,.,.,.,
O=C(Nc1ccc(Cl)cc1)NC1CCCC1Cc1ccco1 (centres undefined),7,5,116,-2,109,.,.,
COc1cc2[nH]c(=O)n(CCC(=O)N3CC=C(c4ccccc4)CC3)c(=O)c2cc1OC,6,-2,100,-3,97,.,.,
Cc1cccc(Nc2ncnc3c2cnn3C)c1,-8,-9,89,-7,97,.,.,
COc1ccccc1N1CCN(CCCOc2ccc(F)cc2)CC1,-11,-4,91,-2,89,.,.,
CC12CCC(C(=O)N(CC(O)CN3CCCCC3)C1=O)C2(C)C (centres undefined),-24,.,.,1,.,.,.,
N#Cc1c(N)n(-c2cccc(O)c2)c2nc3ccccc3nc12,-17,2,102,6,101,.,.,
O=C(NCCOC(=O)C1COc2ccccc2O1)C1COc2ccccc2O1 (centres undefined),1,-2,99,3,101,.,.,
Nc1ccc(Oc2ncccn2)cc1,44*,0,95,-7,97,52*,8,Fluor interf inh=>100
CCCC1=Nc2cc(C(=O)NCCCOCC)ccc2Sc2ccccc21,45*,1,100,-1,100,3,-1,
Cc1c(C(=O)Nc2cc(F)ccc2F)sc2nc3n(c(=O)c12)CCCCC3,4,-10,98,-3,97,.,.,
O=[N+]([O-])c1ccccc1-c1ccc(C(=S)N2CCCC2)o1,47*,-1,96,-46,98,40,2,Fluor interf inh=>100
N#Cc1nc(-c2ccco2)oc1N1CCc2ccccc2C1,52*,2,103,3,103,25,21,
CCOc1ccc(OCC(=O)OCc2cc(=O)n3cc(Br)ccc3n2)cc1,5,.,.,-5,.,.,.,
CCOc1ccc(C(=O)Nc2ccc(S(=O)(=O)N3C[C@@H]4C[C@@H](C3)c3cccc(=O)n3C4)cc2)cc1,8,.,.,7,.,.,.,
Cc1ncoc1C(=O)Nc1ccc2c(c1)OCCO2,-31,6,102,4,101,.,.,
CCc1nc(N2CCN(C(C)=O)CC2)c2c3c(sc2n1)CC(C(C)(C)C)CC3 (centres undefined),42*,4,107,22,101,31,10,
CCc1ccc(S(=O)(=O)/N=C2\C=C(NS(=O)(=O)c3ccccc3)C(=O)c3ccccc32)cc1,57*,1,98,-72,97,51*,2,Fluor interf inh=>100
COc1ccc2nc3ccccc3nc2c1N,92*,6,100,-371,101,21,-2,
COc1ccc2ccccc2c1C1CC(=O)N2CN(Cc3ccco3)CSC2=C1C#N (centres undefined),52*,3,104,-6,101,32,8,
CCOC(=O)c1cnc2c(-c3ccccc3OC)c(C)nn2c1C,2,-1,101,10,100,.,.,
COc1nc(NCCc2ccc(OC)c(OC)c2)nc(OC)n1,4,10,105,-5,103,.,.,
CC1=NNC(=O)C1CCC(=O)N/N=C/C(Br)=C/c1ccccc1 (centres undefined),3,18,108,5,106,.,.,
CCN(CC(=O)Nc1ccc2c(c1)OCCO2)C(=O)COc1ccc(C)cc1,10,1,105,6,101,.,.,
CN1CCc2cccc3c2[C@H]1Cc1ccc(O)c(O)c1-3,42*!,3,100,4,88,6,7,
SMILES,Apaf1 inhib,MEKK2 mut-MEK5,MEKK2 WT-MEK5,UBC13 inh,MEKK3 PB1 HTS,Apaf-1 inh conf2,Rh110 interf inh,others
O=C(Cc1ccccc1)NC1(O)C(=O)c2ccccc2C1=O,85*,1,105,-21,106,69*,7,Fluor interf inh=>100
COc1ccc(NS(=O)(=O)c2cccs2)cc1S(=O)(=O)N1CCCCC1,-3,.,.,-9,.,.,.,
O=C(NN1C(=O)C2C(c3ccccc3)C=CC(c3ccccc3)C2C1=O)c1cccc(Br)c1 (centres undefined),26,3,105,5,106,.,.,
CCC(CO)Oc1cc(NCc2cccc(C)c2)c2ncn(C(C)C)c2c1 (centres undefined),54*,.,.,-6,.,28,6,
c1cc(SC2CCCCC2)cc(-c2nc3cnccn3c2NC2CCCCC2)c1,41*,.,.,-2,.,26,14,
CCOC(=O)Cc1nnc(NC(=O)CCc2ccccc2)s1,2,-1,104,4,106,.,.,
O=C(NCc1ccccc1)c1ccc2nc(-c3ccco3)c(-c3ccco3)nc2c1,65*,0,97,-24,103,28,6,
NS(=O)(=O)c1ccc2c(c1)C1C=CCC1C(C1CC=CCC1)N2 (centres undefined),47*,1,101,-6,100,21,0,
C=CCc1cc(/C=C2/NC(=O)N(CC(=O)OC)C2=O)cc(OC)c1O,14,-1,107,-12,102,.,.,
COc1ccc(Cn2c(N)c(C#N)c3nc4ccccc4nc32)cc1,50*,.,.,-19,.,12,0,
O=C(CSc1nc2ccccc2c(=O)n1-c1ccccc1Cl)NC1CCS(=O)(=O)C1 (centres undefined),-1,.,.,2,.,.,.,
COc1cc(NC2CCCCC2O)c2nc(-c3ccc(Cl)cc3)ccc2c1 (centres undefined),55*,-6,89,-28,96,22,19,
CCN(CC(=O)Nc1c(F)cccc1F)C(=O)Cc1ccsc1,52*,.,.,33,.,42*,9,Fluor interf inh=>100
Cc1cc(Nc2cccc(Cl)c2)nc(NCc2ccccc2)n1,43*,8,119,49*,100,15,6,
COC(=O)c1cc(S(=O)(=O)N2CCN(c3cccc(Cl)c3)CC2)c[nH]1,8,0,103,7,102,.,.,
CCN1CCN(c2ccc(S(=O)(=O)N3CCCCC3)cc2NC(=O)/C=C/c2ccc(OC(F)F)cc2)CC1,52*,.,.,15,.,9,4,
CCOC(=O)c1cccc(-n2c(C)nc3ccccc3c2=O)c1,-7,3,105,0,102,.,.,
CC(=O)N(Cc1ccc(F)cc1)C1=C(NCCc2ccccc2)C(=O)c2ccccc2C1=O,78*,6,109,-67,105,76*,3,Fluor interf inh=>100
COc1ccc(S(=O)(=O)N(C)c2ccc(C(=O)N3CCC(C(N)=O)CC3)cc2)cc1OC,1,0,98,7,96,.,.,
COc1cc(Cl)c(CN2CCC(CO)(CCOc3ccccc3)CC2)cc1OC,-2,8,104,-1,99,.,.,
O=c1[nH]c(SCc2ccc(F)cc2Cl)nc2ccccc12,13,-6,95,1,94,.,.,
